From paper PMC11831629 (The Journal of International Medical Research, 2025)
Bridge positions count the residues as written; N and C are the ends. Square brackets hold non-standard residues; d marks the D form. Peptide text beside a SMILES is read from it. * marks the point of attachment. X1 = CC[C@H](C)CCCCC(=O)*; Dab = NCC[C@H](N)C(=O)O

What was measured:
[1] = type: in vivo, human
Outline: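 Elderly ICU patients without prior renal failure, AKI, RRT or ECMO received iv test compound for more than 3 days. AKI was a creatinine rise of more than 50% from baseline. Trough and peak plasma levels were measured by HPLC-MS/MS after at least six doses. AUCss,24h and Css,avg were derived with first-order elimination equations. ROC analysis gave sensitivity and specificity for AKI prediction.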

[2] = multicenter study; cited from earlier work
[3] = ROC curve analysis, critically ill elderly patients, 28 AKI vs 30 non-AKI

## CC[C@H](C)CCCCC(=O)N[C@@H](CCN)C(=O)N[C@H](C(=O)N[C@@H](CCN)C(=O)N[C@H]1CCNC(=O)[C@H]([C@@H](C)O)NC(=O)[C@H](CCN)NC(=O)[C@H](CCN)NC(=O)[C@H](CC(C)C)NC(=O)[C@@H](Cc2ccccc2)NC(=O)[C@H](CCN)NC1=O)[C@@H](C)O [polymyxin B] (X1-[Dab]T[Dab][Dab][Dab][dF]L[Dab][Dab]T; lactam 4-C)
[1]; 95% CI 0.579-0.847
  area under the ROC curve of Css,avg for prediction of PB-AKI: 0.713
[1]; 95% CI 0.661-0.910
  area under the ROC curve of Cmin for prediction of PB-AKI: 0.786
[1]; [3]
  cutoff value for Cmin for predicting AKI: 2940 ng/mL
  cutoff value for Css,avg for predicting AKI: 4140 ng/mL
[1]; cutoff 2.94 mg/L
  sensitivity of Cmin cutoff for prediction of PB-AKI: 78.57%
  specificity of Cmin cutoff for prediction of PB-AKI: 80.00%
[1]; cutoff 4.14 mg/L
  sensitivity of Css,avg cutoff for prediction of PB-AKI: 82.14
  specificity of Css,avg cutoff for prediction of PB-AKI: 53.33%
[2]
  mortality rate of patients with PB-associated AKI higher than that of patients without AKI: 17%
